Measurements published in ChEMBL document CHEMBL2346641, “Discovery of disubstituted piperidines and homopiperidines as potent dual NK1 receptor antagonists-serotonin reuptake transporter inhibitors for the treatment of depression” (Bioorg Med Chem, 2013).
pIC50: −log10 of the molar value. Calls of active or inactive are those of the source.

Tests used:
[1] = Ratio of drug level in brain to serum in gerbil at 30 mg/kg, ip after 36 mins; assay type: ADME, organism-based; parameters: dose 30 mg/kg, route intraperitoneal; conditions: gerbillinae
How it was run: (§1)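 Gerbils given single IP dose in 100% PEG-400 (0.1–30 mg/kg); brain and serum sampled 36 min post-dose, matching the interval from dosing to end of forced swim test. Drug concentrations (nM) measured in each matrix and brain-to-serum ratio calculated; mean of n = 3 with SD.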

[2] = Binding affinity to gerbil NK1 receptor; parameters: species or system Gerbillinae
[3] = Ratio of drug level in brain to serum in gerbil at 10 mg/kg, ip after 36 mins; assay type: ADME, organism-based; parameters: dose 10 mg/kg, route intraperitoneal; conditions: gerbillinae; how it was run: as §1
[4] = Ratio of drug level in brain to serum in gerbil at 1 mg/kg, ip after 36 mins; assay type: ADME, organism-based; parameters: dose 1 mg/kg, route intraperitoneal; conditions: gerbillinae; how it was run: as §1
[5] = Ratio of drug level in brain to serum in gerbil at 0.3 mg/kg, ip after 36 mins; assay type: ADME, organism-based; parameters: dose 0.3 mg/kg, route intraperitoneal; conditions: gerbillinae; how it was run: as §1
[6] = Ratio of drug level in brain to serum in gerbil at 0.1 mg/kg, ip after 36 mins; assay type: ADME, organism-based; parameters: dose 0.1 mg/kg, route intraperitoneal; conditions: gerbillinae; how it was run: as §1
[7] = Drug uptake in gerbil brain at 10 mg/kg, ip after 36 mins; assay type: ADME, organism-based; parameters: dose 10 mg/kg, route intraperitoneal; conditions: gerbillinae, read-out: Drug uptake
How it was run: (§2)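 Gerbils given IP doses as a solution in 100% PEG-400. Brain and serum sampled 36 min post-injection, covering the time from dosing to the end of the behavioral test. Values are means (n = 3) with SD.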

[8] = Drug uptake in gerbil brain at 30 mg/kg, ip after 36 mins; assay type: ADME, organism-based; parameters: dose 30 mg/kg, route intraperitoneal; conditions: gerbillinae, read-out: Drug uptake; how it was run: as §2
[9] = Drug uptake in gerbil brain at 0.3 mg/kg, ip after 36 mins; assay type: ADME, organism-based; parameters: dose 0.3 mg/kg, route intraperitoneal; conditions: gerbillinae, read-out: Drug uptake; how it was run: as §2
[10] = Drug uptake in gerbil brain at 1 mg/kg, ip after 36 mins; assay type: ADME, organism-based; parameters: dose 1 mg/kg, route intraperitoneal; conditions: gerbillinae, read-out: Drug uptake; how it was run: as §2
[11] = Drug uptake in gerbil brain at 0.1 mg/kg, ip after 36 mins; assay type: ADME, organism-based; parameters: dose 0.1 mg/kg, route intraperitoneal; conditions: gerbillinae, read-out: Drug uptake; how it was run: as §2
[12] = Drug uptake in gerbil serum at 10 mg/kg, ip after 36 mins; assay type: ADME, organism-based; parameters: dose 10 mg/kg, route intraperitoneal; conditions: gerbillinae, read-out: Drug uptake; how it was run: as §2
[13] = Drug uptake in gerbil serum at 1 mg/kg, ip after 36 mins; assay type: ADME, organism-based; parameters: dose 1 mg/kg, route intraperitoneal; conditions: gerbillinae, read-out: Drug uptake; how it was run: as §2
[14] = Drug uptake in gerbil serum at 3 mg/kg, ip after 36 mins; assay type: ADME, organism-based; parameters: dose 3 mg/kg, route intraperitoneal; conditions: gerbillinae, read-out: Drug uptake; how it was run: as §2
[15] = Drug uptake in gerbil serum at 0.3 mg/kg, ip after 36 mins; assay type: ADME, organism-based; parameters: dose 0.3 mg/kg, route intraperitoneal; conditions: gerbillinae, read-out: Drug uptake; how it was run: as §2
Gerbillinae [16] = experiment: Antidepressant activity in gerbil assessed as decrease in immobility time at 10 to 30 mg/kg, ip administered for 30 mins prior to testing measured for 6 mins by forced swimming test; assay type: functional, organism-based
Gerbillinae [17] = experiment: Antidepressant activity in gerbil assessed as decrease in immobility time at 0.3 to 3 mg/kg, ip administered for 30 mins prior to testing measured for 6 mins by forced swimming test; assay type: functional, organism-based
Gerbillinae [18] = experiment: Antidepressant activity in gerbil assessed as decrease in immobility time at 0.1 mg/kg, ip administered for 30 mins prior to testing measured for 6 mins by forced swimming test relative to vehicle-treated control; assay type: functional, organism-based; parameters: dose 0.1 mg/kg
Neuromedin-K receptor = target: T1, Neuromedin-K receptor (Homo sapiens, UniProt P29371); experiment: Inhibition of NK3 receptor (unknown origin)
T1 sequence (P29371 whole entry): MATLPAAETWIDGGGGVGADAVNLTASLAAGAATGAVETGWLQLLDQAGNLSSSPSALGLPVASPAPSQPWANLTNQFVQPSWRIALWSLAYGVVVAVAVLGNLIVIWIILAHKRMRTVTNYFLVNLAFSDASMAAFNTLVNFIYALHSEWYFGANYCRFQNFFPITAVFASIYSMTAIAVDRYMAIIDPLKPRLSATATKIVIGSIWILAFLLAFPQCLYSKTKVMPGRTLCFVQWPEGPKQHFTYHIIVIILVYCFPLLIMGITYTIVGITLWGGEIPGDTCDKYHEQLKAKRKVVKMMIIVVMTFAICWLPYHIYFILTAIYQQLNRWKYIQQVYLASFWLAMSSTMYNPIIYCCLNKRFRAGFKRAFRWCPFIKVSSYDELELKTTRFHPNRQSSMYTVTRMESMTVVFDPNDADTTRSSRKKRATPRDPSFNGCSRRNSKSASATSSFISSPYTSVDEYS

[19] = target: T2, 5-hydroxytryptamine receptor 2C (Homo sapiens, UniProt P28335); experiment: Inhibition of 5HT2C receptor (unknown origin)
T2 sequence (P28335 whole entry): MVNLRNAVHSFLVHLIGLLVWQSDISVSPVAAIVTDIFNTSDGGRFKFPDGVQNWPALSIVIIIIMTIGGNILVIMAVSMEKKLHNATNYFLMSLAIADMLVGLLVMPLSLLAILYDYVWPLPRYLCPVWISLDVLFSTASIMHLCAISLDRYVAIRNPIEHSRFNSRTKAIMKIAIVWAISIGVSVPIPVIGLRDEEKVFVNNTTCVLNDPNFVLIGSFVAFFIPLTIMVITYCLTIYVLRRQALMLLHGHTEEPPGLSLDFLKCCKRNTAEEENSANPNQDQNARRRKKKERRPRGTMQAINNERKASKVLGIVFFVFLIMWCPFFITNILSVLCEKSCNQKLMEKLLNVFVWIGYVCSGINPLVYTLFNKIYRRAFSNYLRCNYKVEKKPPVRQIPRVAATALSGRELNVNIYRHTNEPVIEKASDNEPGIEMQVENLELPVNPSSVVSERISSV

[20] = target: 5-hydroxytryptamine receptor 2A (Homo sapiens, UniProt P28223); experiment: Inhibition of 5HT2A receptor (unknown origin)
Sequence of 5-hydroxytryptamine receptor 2A (P28223 whole entry): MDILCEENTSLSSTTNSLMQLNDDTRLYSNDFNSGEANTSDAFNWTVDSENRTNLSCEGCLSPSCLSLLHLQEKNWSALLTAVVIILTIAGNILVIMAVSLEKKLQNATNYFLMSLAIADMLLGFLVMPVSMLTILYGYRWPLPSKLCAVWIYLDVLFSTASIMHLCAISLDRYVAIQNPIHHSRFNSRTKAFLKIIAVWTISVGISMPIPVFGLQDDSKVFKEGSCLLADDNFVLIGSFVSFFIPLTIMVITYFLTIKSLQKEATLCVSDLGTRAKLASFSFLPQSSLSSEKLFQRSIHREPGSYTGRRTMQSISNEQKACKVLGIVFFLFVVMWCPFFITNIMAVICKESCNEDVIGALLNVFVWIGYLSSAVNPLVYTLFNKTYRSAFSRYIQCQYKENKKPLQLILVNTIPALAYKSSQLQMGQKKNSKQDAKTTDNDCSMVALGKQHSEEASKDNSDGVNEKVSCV

[21] = target: T3, 5-hydroxytryptamine receptor 2B (Homo sapiens, UniProt P41595); experiment: Inhibition of 5HT2B receptor (unknown origin)
T3 sequence (P41595 whole entry): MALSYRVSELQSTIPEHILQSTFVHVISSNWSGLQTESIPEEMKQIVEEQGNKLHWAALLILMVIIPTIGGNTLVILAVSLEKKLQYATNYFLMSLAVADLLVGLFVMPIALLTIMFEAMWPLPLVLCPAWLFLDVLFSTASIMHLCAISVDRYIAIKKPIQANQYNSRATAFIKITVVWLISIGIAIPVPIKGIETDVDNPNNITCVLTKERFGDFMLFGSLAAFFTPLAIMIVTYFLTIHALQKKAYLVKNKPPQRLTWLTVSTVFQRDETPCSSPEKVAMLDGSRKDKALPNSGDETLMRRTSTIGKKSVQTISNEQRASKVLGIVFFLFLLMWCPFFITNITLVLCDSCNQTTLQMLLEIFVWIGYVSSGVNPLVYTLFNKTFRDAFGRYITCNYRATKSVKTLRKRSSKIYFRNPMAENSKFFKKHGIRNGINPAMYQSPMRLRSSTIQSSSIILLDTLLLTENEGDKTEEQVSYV

[22] = target: 5-hydroxytryptamine receptor 1B (Homo sapiens, UniProt P28222); experiment: Inhibition of 5HT1B receptor (unknown origin)
Sequence of 5-hydroxytryptamine receptor 1B (P28222 whole entry): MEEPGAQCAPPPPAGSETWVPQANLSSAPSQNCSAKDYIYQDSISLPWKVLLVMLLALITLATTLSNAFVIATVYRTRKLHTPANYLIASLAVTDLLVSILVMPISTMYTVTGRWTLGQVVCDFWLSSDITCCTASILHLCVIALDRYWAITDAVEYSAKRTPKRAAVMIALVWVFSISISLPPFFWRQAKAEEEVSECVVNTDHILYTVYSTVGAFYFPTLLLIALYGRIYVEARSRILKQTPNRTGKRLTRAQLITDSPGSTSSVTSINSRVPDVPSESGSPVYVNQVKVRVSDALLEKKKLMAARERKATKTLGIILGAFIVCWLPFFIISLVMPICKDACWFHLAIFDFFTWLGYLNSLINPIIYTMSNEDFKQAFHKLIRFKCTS

[23] = target: Sodium-dependent dopamine transporter (Homo sapiens, UniProt Q01959); experiment: Inhibition of DAT (unknown origin)
Sequence of Sodium-dependent dopamine transporter (Q01959 whole entry): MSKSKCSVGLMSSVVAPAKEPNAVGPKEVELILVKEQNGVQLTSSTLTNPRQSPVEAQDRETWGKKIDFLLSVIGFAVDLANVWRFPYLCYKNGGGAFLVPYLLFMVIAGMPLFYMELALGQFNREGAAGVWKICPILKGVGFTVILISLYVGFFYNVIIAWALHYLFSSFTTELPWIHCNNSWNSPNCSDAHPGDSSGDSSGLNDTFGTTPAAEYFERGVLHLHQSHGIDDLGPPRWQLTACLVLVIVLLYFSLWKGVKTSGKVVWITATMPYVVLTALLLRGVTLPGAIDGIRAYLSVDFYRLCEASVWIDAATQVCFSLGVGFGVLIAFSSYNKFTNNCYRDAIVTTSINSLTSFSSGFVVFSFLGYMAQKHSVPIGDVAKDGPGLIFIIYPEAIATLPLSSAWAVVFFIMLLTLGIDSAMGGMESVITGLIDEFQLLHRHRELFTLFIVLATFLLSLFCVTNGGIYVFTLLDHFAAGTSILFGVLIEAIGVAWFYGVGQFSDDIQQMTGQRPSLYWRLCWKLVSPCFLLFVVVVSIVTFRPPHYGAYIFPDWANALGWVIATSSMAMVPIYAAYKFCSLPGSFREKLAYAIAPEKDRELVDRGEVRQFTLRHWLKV

[24] = target: T4, Sodium-dependent noradrenaline transporter (Homo sapiens, UniProt P23975); experiment: Inhibition of NET (unknown origin)
T4 sequence (P23975 whole entry): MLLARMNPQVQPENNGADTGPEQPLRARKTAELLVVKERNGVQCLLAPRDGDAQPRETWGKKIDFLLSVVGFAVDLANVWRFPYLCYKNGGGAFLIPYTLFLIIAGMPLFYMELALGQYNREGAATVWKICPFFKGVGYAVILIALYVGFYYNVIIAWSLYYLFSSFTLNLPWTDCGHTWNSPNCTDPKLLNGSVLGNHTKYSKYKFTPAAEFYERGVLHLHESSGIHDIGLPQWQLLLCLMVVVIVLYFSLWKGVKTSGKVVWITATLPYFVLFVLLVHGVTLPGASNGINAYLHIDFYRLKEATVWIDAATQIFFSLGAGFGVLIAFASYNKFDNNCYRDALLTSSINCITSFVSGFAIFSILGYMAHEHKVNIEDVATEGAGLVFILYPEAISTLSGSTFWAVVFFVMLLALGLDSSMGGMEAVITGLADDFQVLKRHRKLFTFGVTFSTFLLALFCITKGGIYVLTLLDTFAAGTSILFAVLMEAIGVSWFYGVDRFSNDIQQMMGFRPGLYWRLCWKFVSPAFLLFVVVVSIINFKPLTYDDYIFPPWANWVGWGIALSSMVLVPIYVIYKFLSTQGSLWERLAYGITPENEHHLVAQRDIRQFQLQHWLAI

Homo sapiens [25] = organism: Homo sapiens; experiment: Inhibition of Na+ channel (unknown origin) at 10 uM
How it was run: (§3)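 Screened at 10 µM in a commercial panel of over 70 receptors. Significance threshold set at ≥50% inhibition.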

Homo sapiens [26] = organism: Homo sapiens; experiment: Inhibition of Ca2+ channel (unknown origin) at 10 uM; how it was run: as §3
[27] = target: T4, Sodium-dependent noradrenaline transporter; experiment: Inhibition of NET (unknown origin) at 10 uM; how it was run: as §3
[28] = target: Sodium-dependent serotonin transporter (Homo sapiens, UniProt P31645); assay type: cell-based, HEK293
Sequence of Sodium-dependent serotonin transporter (P31645 whole entry): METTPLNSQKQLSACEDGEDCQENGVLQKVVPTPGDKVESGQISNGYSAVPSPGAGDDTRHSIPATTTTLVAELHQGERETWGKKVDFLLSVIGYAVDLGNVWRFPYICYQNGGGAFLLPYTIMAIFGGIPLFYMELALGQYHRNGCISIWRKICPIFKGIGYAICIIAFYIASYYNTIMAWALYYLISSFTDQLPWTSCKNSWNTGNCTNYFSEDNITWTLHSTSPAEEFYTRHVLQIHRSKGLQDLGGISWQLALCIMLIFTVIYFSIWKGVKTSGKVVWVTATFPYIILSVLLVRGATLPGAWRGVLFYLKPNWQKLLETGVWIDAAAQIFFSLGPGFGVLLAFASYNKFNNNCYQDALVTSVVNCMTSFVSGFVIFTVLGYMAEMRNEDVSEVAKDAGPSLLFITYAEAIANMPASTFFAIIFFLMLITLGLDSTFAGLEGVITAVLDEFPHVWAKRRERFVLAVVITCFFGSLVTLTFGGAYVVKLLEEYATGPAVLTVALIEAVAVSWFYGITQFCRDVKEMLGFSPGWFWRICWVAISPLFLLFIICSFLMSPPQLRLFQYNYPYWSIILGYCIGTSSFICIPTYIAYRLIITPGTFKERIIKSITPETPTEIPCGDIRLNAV

[29] = target: T3, 5-hydroxytryptamine receptor 2B; conditions: 10 uM

Kp at 0.6 h [1]: 2.3
pIC50 [2]: 8.70
Kp at 0.6 h [3]: 5.2
Kp at 0.6 h [4]: 3.2
Kp at 0.6 h [5]: 3.2
Kp at 0.6 h [6]: 2.3
concentration at 0.6 h [7]: 4300 nM
concentration at 0.6 h [8]: 7300 nM
concentration at 0.6 h [9]: 44 nM
concentration at 0.6 h [10]: 150 nM
concentration at 0.6 h [11]: 8.8 nM
concentration at 0.6 h [12]: 730 nM
concentration at 0.6 h [13]: 35 nM
concentration at 0.6 h [14]: 210 nM
concentration at 0.6 h [15]: 12 nM
pIC50 (Neuromedin-K receptor): < 6.00
pIC50 [19]: < 6.00
pIC50 [20]: < 6.00
pIC50 [21]: < 6.00
pIC50 [22]: < 6.00
pIC50 [23]: < 6.00
pIC50 [24]: < 6.00
inhibition (Homo sapiens [25]): Active
inhibition (Homo sapiens [26]): Active
inhibition [27]: Active
pIC50 [28]: 9.00
inhibition [29]: Active
Compound: FC(F)(F)c1cc(COCC2(c3ccccc3)CCNCC2)cc(C(F)(F)F)c1
Activity (Gerbillinae [16]): inactive
Activity (Gerbillinae [17]): Active
Activity (Gerbillinae [18]): inactive
